Measurements: ChEMBL document CHEMBL6120993, “Cardenolides in Asclepias syriaca Seeds: Exploring the Legacy of Tadeus Reichstein” (J Nat Prod, 2025)

Tests used:
[1] = Inhibition of porcine sodium/potassium-ATPase incubated for 20 mins by Spectrophotometric analysis; set-up: species or system Sus scrofa domesticus
Procedure, shortened: (§1)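 Enzyme was porcine cerebral cortex Na+/K+-ATPase or dissected Oncopeltus fasciatus neural tissue. Six-point 1/10 series (5 × 10⁻³ to 5 × 10⁻⁸ M, in 20% DMSO/H2O) was diluted 1:5 into Tris-buffered ATP, NaCl, KCl, MgCl2 and enzyme, then held 20 min at 37 °C with shaking. SDS stop; Taussky–Shorr phosphate read at 700 nm. KCl-free background contained 10 mM ouabain. Technical triplicates; ouabain reference; 4-parameter logistic mixed model gave IC50.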

[2] = Inhibition of seed bug sodium/potassium-ATPase incubated for 20 mins by Spectrophotometric analysis; set-up: species or system Oncopeltus fasciatus; procedure, shortened: as §1

Compound	IC50 [1] [µM]	IC50 [2] [µM]
C[C@@H]1C[C@@]2(N=CCS2)[C@]2(O)O[C@@H]3C[C@@]4(C)[C@@H](C[C@@H]5O[C@]56[C@@H]4[C@H](O)C(=O)[C@]4(C)[C@@H](C5=CC(=O)OC5)CC[C@]64O)C[C@H]3O[C@@H]2O1	0.9	220
C[C@@H]1C[C@@H](O[C@@H]2O[C@H](CO)[C@@H](O)[C@H](O)[C@H]2O)[C@]2(O)O[C@@H]3C[C@@]4(C)[C@@H](C[C@@H]5O[C@]56[C@@H]4[C@H](O)[C@H](O)[C@]4(C)[C@@H](C5=CC(=O)OC5)CC[C@@]46O)C[C@H]3O[C@@H]2O1	2.2	1960
C[C@@H]1O[C@@H](O[C@H]2C[C@@H](O)[C@]3(CO)[C@H]4[C@H](O)C[C@]5(C)[C@@H](C6=CC(=O)OC6)CC[C@]5(O)[C@@H]4CC[C@]3(O)C2)[C@H](O)[C@H](O)[C@H]1O [OUABAIN]	0.7	2100
C[C@H]1O[C@@H](O[C@H]2CC[C@@]3(C)[C@@H](CC[C@@H]4[C@@H]3C[C@@H](O)[C@]3(C)[C@@H](C5=CC(=O)OC5)CC[C@]43O)C2)[C@H](O)[C@H](O)[C@@H]1O[C@@H]1O[C@H](CO)[C@@H](O)[C@H](O)[C@H]1O	1.1	220
C[C@H]1O[C@@H](O[C@H]2CC[C@@]3(C)[C@H](C2)C[C@@H]2O[C@]24[C@@H]3CC[C@]2(C)[C@@H](C3=CC(=O)OC3)CC[C@]42O)[C@H](O)[C@H](O)[C@@H]1O[C@@H]1O[C@H](CO)[C@@H](O)[C@H](O)[C@H]1O	1.1	830
C[C@@H]1C[C@@H](O[C@@H]2O[C@H](CO)[C@@H](O)[C@H](O)[C@H]2O)[C@]2(O)O[C@@H]3C[C@@]4(C)[C@@H](C[C@@H]5O[C@]56[C@@H]4[C@H](O)C(=O)[C@]4(C)[C@@H](C5=CC(=O)OC5)CC[C@]64O)C[C@H]3O[C@@H]2O1	0.9	640
C[C@H]1O[C@@H](O[C@H]2CC[C@@]3(C)[C@H](C2)C[C@@H]2O[C@]24[C@@H]3C[C@@H](O)[C@]2(C)[C@@H](C3=CC(=O)OC3)CC[C@@]24O)[C@H](O)[C@H](O)[C@@H]1O	1.4	1080
C[C@H]1O[C@@H](O[C@H]2CC[C@@]3(C)[C@H](C2)C[C@@H]2O[C@]24[C@@H]3C[C@@H](O)[C@]2(C)[C@@H](C3=CC(=O)OC3)CC[C@@]24O)[C@H](O)[C@H](O)[C@@H]1O[C@@H]1O[C@H](CO)[C@@H](O)[C@H](O)[C@H]1O	1.4	1040
